Laboratory results published in ChEMBL document CHEMBL1955718, “Discovery of new orally effective analgesic and anti-inflammatory hybrid furoxanyl N-acylhydrazone derivatives” (Bioorg Med Chem, 2012).
Activity calls are given as the source filed them.

Key:
[1] = tested on: Rattus norvegicus; assay: Antihyperalgesic activity against carrageenan-induced thermal hyperalgesia in Wistar rat assessed as latency of withdrawal response at 100 umol/kg, po administered 1 hr before carrageenan challenge measured after 30 to 240 mins by hot plate test; format: functional, organism-based
In short: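 Wistar rats of both sexes (150–200 g) dosed orally at 100 µmol/kg as suspension in 5% arabic gum in saline, vehicle controls. After 1 h, 1% carrageenan (1 mg/paw) or saline injected subplantar. Left hind paw withdrawal latency on hot plate at 51 ± 0.1 °C read at 0–240 min, 20 s cut-off. Δ latency = time-0 latency minus later latency; mean ± SEM, n = 8–10; Student t-test.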

[2] = tested on: Salmonella typhimurium; assay: Induction of mutagenesis in Salmonella Typhimurium TA98 assessed as number of revertants at 4 to 350 ug/plate in presence of mouse liver S9 fraction; format: toxicity, organism-based; conditions: salmonella enterica subsp. enterica serovar typhimurium
In short: (§1)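 S. typhimurium TA98, plate incorporation on minimal glucose (Vogel-Bonner) agar. Compounds were in DMSO, dosed in triplicate with a top non-toxic dose of 250 or 350 µg/plate. Runs were without S9 (positive control 4-nitro-o-phenylenediamine, 20 µg/plate) or with 500 µL Aroclor-induced mouse liver S9 (positive control 2-aminofluorene, 10 µg/plate), plus a DMSO control. Revertants were counted manually; mutagenic means ≥2-fold spontaneous revertants at two consecutive doses.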

[3] = tested on: Mus musculus; assay: Analgesic activity in albino mouse assessed as inhibition of acetic acid-induced abdominal constriction at 100 umol/kg, po administered 1 hr before acetic acid challenge measured after 60 mins relative to control; format: functional; conditions: Abdomen
In short: (§2)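 Albino mice of both sexes (18–23 g) were dosed orally as a suspension in 5% arabic gum in saline, with vehicle controls. After 1 h they received 0.6% acetic acid ip (0.1 mL/10 g). Constrictions were counted for 20 min starting 10 min after injection. Data are % inhibition vs vehicle, mean ± SEM, Student t-test.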

[4] = tested on: HT-29; assay: Inhibition of NF-kappaB activation expressed in human HT-29 cells assessed as inhibition of TNFalpha-stimulated IL8 release at 100 uM after 24 hrs by flow cytometric analysis relative to control; format: cell-based
In short: (§3)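 Reporter HT-29-NF-κB-hrGFP cells pretreated 2 h with compound (DMSO <0.5%) at the highest concentration with 100% survival, then stimulated with TNF-α (3 ng/mL final) for 18–24 h at 37 °C. IL-8 in clarified supernatant measured by flow cytometric bead assay (500 events). Expressed as % of TNF-α/DMSO control ± SD; thalidomide as reference.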

[5] = tested on: Salmonella typhimurium; assay: Induction of mutagenesis in Salmonella Typhimurium TA98 assessed as number of revertants at 4 to 350 ug/plate in absence of mouse liver S9 fraction; format: toxicity, organism-based; conditions: salmonella enterica subsp. enterica serovar typhimurium; in short: as §1
[6] = tested on: Salmonella typhimurium; assay: Induction of mutagenesis in Salmonella Typhimurium TA98 assessed as number of revertants at 6 to 500 ug/plate in absence of mouse liver S9 fraction; format: toxicity, organism-based; conditions: salmonella enterica subsp. enterica serovar typhimurium
[7] = tested on: Salmonella typhimurium; assay: Induction of mutagenesis in Salmonella Typhimurium TA98 assessed as number of revertants at 6 to 500 ug/plate in presence of mouse liver S9 fraction; format: toxicity, organism-based; conditions: salmonella enterica subsp. enterica serovar typhimurium
[8] = tested on: Rattus norvegicus; assay: Antihyperalgesic activity against carrageenan-induced thermal hyperalgesia in Wistar rat assessed as latency of withdrawal response at 100 umol/kg, po administered 1 hr before carrageenan challenge measured after 3 hrs by hot plate test; format: functional
In short: (§4)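 Wistar rats of both sexes (150–200 g) were dosed orally as a suspension in 5% arabic gum in saline, with vehicle controls. After 1 h, 0.1 mL 1% carrageenan (1 mg/paw) or saline was injected subplantar into the hind paws. Left hind paw withdrawal latency was read on a 51 °C hot plate at 0–240 min (cut-off 20 s). Δlatency = time-0 minus later latency; mean ± SEM, n = 8–10; t-test.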

[9] = tested on: HT-29; assay: Inhibition of TNF-alpha-induced NFkappaB activation expressed in human HT-29 cells coexpressing hrGFP at 50 uM after 24 hrs by propidium iodide staining-based flow cytometric analysis relative to control; format: cell-based
In short: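 HT-29 cells stably expressing NF-κB-driven hrGFP given compound (DMSO <0.5%) for 2 h at the maximum non-cytotoxic concentration, then TNF-α at 3 ng/mL final for 18–24 h. Cells trypsinised and stained with propidium iodide; 5000 events gated on FSC/SSC. The %GFP-positive among PI-excluding live cells is normalised to TNF-α/DMSO control, ± SD.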

[10] = tested on: Mus musculus; assay: Analgesic activity in albino mouse assessed as inhibition of acetic acid-induced abdominal constriction at 100 umol/kg, po administered 1 hr before acetic acid challenge measured after 30 mins relative to control; format: functional; conditions: Abdomen; in short: as §2
[11] = tested on: HT-29; assay: Inhibition of NF-kappaB activation expressed in human HT-29 cells assessed as inhibition of TNFalpha-stimulated IL8 release at 50 uM after 24 hrs by flow cytometric analysis relative to control; format: cell-based; in short: as §3
[12] = tested on: Rattus norvegicus; assay: Antihyperalgesic activity against carrageenan-induced thermal hyperalgesia in Wistar rat assessed as latency of withdrawal response at 100 umol/kg, po administered 1 hr before carrageenan challenge measured after 1 hr by hot plate test; format: functional; in short: as §4
[13] = tested on: HT-29; assay: Inhibition of NF-kappaB activation expressed in human HT-29 cells assessed as inhibition of TNFalpha-stimulated IL8 release at 400 uM after 24 hrs by flow cytometric analysis relative to Thal; format: cell-based; in short: as §3
[14] = Inhibition of soybean lipoxygenase using arachidonic acid as substrate; set-up: species or system Glycine max
In short: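 Soybean 15-lipoxygenase kit assay, arachidonic acid substrate, H2O2 as lipoxygenating agent in 0.1 M Tris-HCl pH 7.4. Single-point screen at 50 µM. IC50 found by varying concentration over 10–100 µM. Quercetin at 4 µM as positive control; duplicate means; Student t-test.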

[15] = tested on: Salmonella typhimurium; assay: Induction of mutagenesis in Salmonella Typhimurium TA98 assessed as number of revertants at 3.1 to 250 ug/plate in presence of mouse liver S9 fraction; format: toxicity, organism-based; conditions: salmonella enterica subsp. enterica serovar typhimurium; in short: as §1
[16] = tested on: Salmonella typhimurium; assay: Induction of mutagenesis in Salmonella Typhimurium TA98 assessed as number of revertants at 3.1 to 250 ug/plate in absence of mouse liver S9 fraction; format: toxicity, organism-based; conditions: salmonella enterica subsp. enterica serovar typhimurium; in short: as §1

Cc1c(C(=O)N/N=C/c2ccc(N(C)C)cc2)no[n+]1[O-]
Activity [1]: inactive | Activity [2]: Non-toxic | inhibition in vivo at 100 µmol/kg [3]: 22% | inhibition [4]: 98% | Activity [5]: Non-toxic

Cc1[nH]cnc1C(=O)N/N=C/c1ccc2no[n+]([O-])c2c1
Activity [6]: Toxic | Activity [7]: Non-toxic | inhibition in vivo at 100 µmol/kg [8]: 14% | NF-kappaB activation (% of TNF-alpha control) [9]: 71% | inhibition in vivo at 100 µmol/kg [10]: 46% | inhibition [11]: 51%

O=C(N/N=C/c1c(-c2ccccc2)no[n+]1[O-])c1ccc2c(c1)OCO2
inhibition in vivo at 100 µmol/kg [12]: 14% | fold change (FC) [13]: 16 | inhibition in vivo at 100 µmol/kg [10]: 42% | IC50 [14]: > 100 µM | inhibition [4]: 4% | Activity [15]: Non-toxic | Activity [16]: Non-toxic
